# Target: T1, NADPH oxidase 2 (Homo sapiens, UniProt P04839)
# T1 sequence (P04839 whole entry): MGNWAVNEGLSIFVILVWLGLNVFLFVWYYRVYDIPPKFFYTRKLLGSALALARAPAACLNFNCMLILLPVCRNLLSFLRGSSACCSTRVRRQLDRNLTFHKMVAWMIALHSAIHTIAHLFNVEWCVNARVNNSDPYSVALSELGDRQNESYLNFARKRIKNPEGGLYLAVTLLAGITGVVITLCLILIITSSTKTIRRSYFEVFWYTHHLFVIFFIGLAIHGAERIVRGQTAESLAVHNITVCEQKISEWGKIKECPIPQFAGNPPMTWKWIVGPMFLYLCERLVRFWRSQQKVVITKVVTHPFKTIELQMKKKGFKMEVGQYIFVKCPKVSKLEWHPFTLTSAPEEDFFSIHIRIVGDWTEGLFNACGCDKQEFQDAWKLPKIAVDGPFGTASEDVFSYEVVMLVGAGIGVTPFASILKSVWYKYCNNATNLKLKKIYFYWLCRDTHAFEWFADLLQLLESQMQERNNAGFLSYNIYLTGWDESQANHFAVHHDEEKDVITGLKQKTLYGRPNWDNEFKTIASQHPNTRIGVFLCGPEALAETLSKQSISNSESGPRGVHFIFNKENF
# Assay: Inhibition of full length human NOX2 transfected in COS 22 cells assessed as inhibition of Phorbol 12-myristate 13-acetate-stimulated ROS generation by chemiluminescence assay
# Format: cell-based
# Conditions: cos 22; call rule not given here
# How it was run: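 COS-Nox2 (COS-7 stably expressing human p22phox, Nox2, p47phox, p67phox) plated in OPTIMEM at 2.5 x 10³ cells/well; 10 min at 37 °C in PBS with L-012, then stimulated with 5 µM PMA; luminescence followed over time; superoxide specificity checked with SOD 150 U/mL. IC50 by three-parameter non-linear fit, Hill slope 1, top/bottom fixed 100/0.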
row,Compound,IC50
1,C=C(C)C[C@@H]1N[C@H]2CC(C)(C)[C@@H]1c1c(-c3cccnc3)cccc12 (racemic),Not Active

# Same assay, conditions: read-out: IC50
row,Compound,IC50 [µM]
1,C=C(C)C[C@H]1[C@H]2c3c(Br)cccc3[C@H](CC2(C)C)N1S(=O)(=O)c1ccc(F)cc1 (racemic),> 100
2,C=C(C)C[C@@H]1N[C@H]2CC(C)(C)[C@@H]1c1ccccc12 (racemic),> 100
3,C=C(C)C[C@@H]1N[C@H]2CC(C)(C)[C@@H]1c1c(-c3ccc(Cl)c(Cl)c3)cccc12 (racemic),9
4,C=C(C)C[C@H]1[C@H]2c3ccccc3[C@H](CC2(C)C)N1Cc1cccc(F)c1 (racemic),68
5,C=C(C)C[C@H]1[C@H]2c3c(Br)cccc3[C@H](CC2(C)C)N1Cc1cccs1 (racemic),38
6,C=C(C)C[C@H]1[C@H]2c3c(-c4ccc(Cl)c(Cl)c4)cccc3[C@H](CC2(C)C)N1Cc1ccc2c(c1)OCO2 (racemic),> 100

# Target: T1, NADPH oxidase 2
# Assay: Inhibition of full length human NOX2 transfected in COS 22 cells assessed as inhibition of Phorbol 12-myristate 13-acetate-stimulated ROS generation by measuring H2O2 production by fluorescence assay in presence of superoxide dismutase
# Format: cell-based
# Conditions: cos 22
# How it was run: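 Intact COS-Nox2 cells in Hepes pH 7.4 buffer with 0.1 mM Amplex Red, 0.32 U/ml HRP and 150 U/mL SOD, drug 15 min at 37 °C; started with 5 µM PMA; fluorescence monitored 1 h at 37 °C; rate as RFU/min minus unstimulated cells; % of vehicle control.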
row,Compound,IC50
1,C=C(C)C[C@@H]1N[C@H]2CC(C)(C)[C@@H]1c1c(-c3cccnc3)cccc12 (racemic),Not Active

# Same assay, conditions: read-out: IC50
row,Compound,IC50 [µM]
1,C=C(C)C[C@H]1[C@H]2c3c(Br)cccc3[C@H](CC2(C)C)N1S(=O)(=O)c1ccc(F)cc1 (racemic),> 100
2,C=C(C)C[C@@H]1N[C@H]2CC(C)(C)[C@@H]1c1ccccc12 (racemic),> 100
3,C=C(C)C[C@@H]1N[C@H]2CC(C)(C)[C@@H]1c1c(-c3ccc(Cl)c(Cl)c3)cccc12 (racemic),64
4,C=C(C)C[C@H]1[C@H]2c3ccccc3[C@H](CC2(C)C)N1Cc1cccc(F)c1 (racemic),30
5,C=C(C)C[C@H]1[C@H]2c3c(Br)cccc3[C@H](CC2(C)C)N1Cc1cccs1 (racemic),32
6,C=C(C)C[C@H]1[C@H]2c3c(-c4ccc(Cl)c(Cl)c4)cccc3[C@H](CC2(C)C)N1Cc1ccc2c(c1)OCO2 (racemic),> 100

# Target: T2, NADPH oxidase 5 (Homo sapiens, UniProt Q96PH1)
# T2 sequence (Q96PH1 whole entry): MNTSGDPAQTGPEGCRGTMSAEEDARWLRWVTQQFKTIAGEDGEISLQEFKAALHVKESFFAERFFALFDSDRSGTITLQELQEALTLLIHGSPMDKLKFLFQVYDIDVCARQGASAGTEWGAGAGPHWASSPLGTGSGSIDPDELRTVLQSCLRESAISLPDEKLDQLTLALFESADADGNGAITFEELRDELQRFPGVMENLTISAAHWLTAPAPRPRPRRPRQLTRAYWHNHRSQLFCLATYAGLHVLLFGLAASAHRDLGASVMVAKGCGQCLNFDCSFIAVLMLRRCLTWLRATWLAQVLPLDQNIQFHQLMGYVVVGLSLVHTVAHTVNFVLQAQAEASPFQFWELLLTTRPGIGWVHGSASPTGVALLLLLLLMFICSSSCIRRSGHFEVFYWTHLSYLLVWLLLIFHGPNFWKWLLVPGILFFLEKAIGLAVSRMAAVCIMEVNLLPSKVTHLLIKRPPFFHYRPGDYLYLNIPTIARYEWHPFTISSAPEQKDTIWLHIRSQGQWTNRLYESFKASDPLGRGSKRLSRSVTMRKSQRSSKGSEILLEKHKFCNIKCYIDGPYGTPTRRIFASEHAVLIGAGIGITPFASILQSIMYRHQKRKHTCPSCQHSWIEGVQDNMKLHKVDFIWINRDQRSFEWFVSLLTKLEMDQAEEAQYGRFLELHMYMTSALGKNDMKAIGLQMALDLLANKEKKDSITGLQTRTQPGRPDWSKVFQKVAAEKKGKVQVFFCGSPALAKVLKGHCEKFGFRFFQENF
# Assay: Inhibition of full length human NOX5 transfected in HEK cells assessed as inhibition of ionomycin-stimulated ROS generation by chemiluminescence assay
# Format: cell-based, HEK293
# Conditions: not given
# How it was run: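 HEK-Nox5 cells at 5 × 10⁴ cells/well in OPTIMEM, 10 min at 37 °C in PBS with L-012, then stimulated with 1 µM PMA/0.1 µM ionomycin; luminescence over time; SOD 150 U/mL used to confirm superoxide specificity. IC50 by three-parameter fit, Hill slope 1, top/bottom fixed 100/0.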
row,Compound,IC50 [µM]
1,C=C(C)C[C@H]1[C@H]2c3c(Br)cccc3[C@H](CC2(C)C)N1S(=O)(=O)c1ccc(F)cc1 (racemic),> 100
2,C=C(C)C[C@@H]1N[C@H]2CC(C)(C)[C@@H]1c1ccccc12 (racemic),> 100
3,C=C(C)C[C@@H]1N[C@H]2CC(C)(C)[C@@H]1c1c(-c3ccc(Cl)c(Cl)c3)cccc12 (racemic),14
4,C=C(C)C[C@H]1[C@H]2c3ccccc3[C@H](CC2(C)C)N1Cc1cccc(F)c1 (racemic),50
5,C=C(C)C[C@H]1[C@H]2c3c(Br)cccc3[C@H](CC2(C)C)N1Cc1cccs1 (racemic),> 100
6,C=C(C)C[C@H]1[C@H]2c3c(-c4ccc(Cl)c(Cl)c4)cccc3[C@H](CC2(C)C)N1Cc1ccc2c(c1)OCO2 (racemic),> 100

# Target: Xanthine dehydrogenase/oxidase (Bos taurus, UniProt P80457)
# Sequence (P80457 whole entry): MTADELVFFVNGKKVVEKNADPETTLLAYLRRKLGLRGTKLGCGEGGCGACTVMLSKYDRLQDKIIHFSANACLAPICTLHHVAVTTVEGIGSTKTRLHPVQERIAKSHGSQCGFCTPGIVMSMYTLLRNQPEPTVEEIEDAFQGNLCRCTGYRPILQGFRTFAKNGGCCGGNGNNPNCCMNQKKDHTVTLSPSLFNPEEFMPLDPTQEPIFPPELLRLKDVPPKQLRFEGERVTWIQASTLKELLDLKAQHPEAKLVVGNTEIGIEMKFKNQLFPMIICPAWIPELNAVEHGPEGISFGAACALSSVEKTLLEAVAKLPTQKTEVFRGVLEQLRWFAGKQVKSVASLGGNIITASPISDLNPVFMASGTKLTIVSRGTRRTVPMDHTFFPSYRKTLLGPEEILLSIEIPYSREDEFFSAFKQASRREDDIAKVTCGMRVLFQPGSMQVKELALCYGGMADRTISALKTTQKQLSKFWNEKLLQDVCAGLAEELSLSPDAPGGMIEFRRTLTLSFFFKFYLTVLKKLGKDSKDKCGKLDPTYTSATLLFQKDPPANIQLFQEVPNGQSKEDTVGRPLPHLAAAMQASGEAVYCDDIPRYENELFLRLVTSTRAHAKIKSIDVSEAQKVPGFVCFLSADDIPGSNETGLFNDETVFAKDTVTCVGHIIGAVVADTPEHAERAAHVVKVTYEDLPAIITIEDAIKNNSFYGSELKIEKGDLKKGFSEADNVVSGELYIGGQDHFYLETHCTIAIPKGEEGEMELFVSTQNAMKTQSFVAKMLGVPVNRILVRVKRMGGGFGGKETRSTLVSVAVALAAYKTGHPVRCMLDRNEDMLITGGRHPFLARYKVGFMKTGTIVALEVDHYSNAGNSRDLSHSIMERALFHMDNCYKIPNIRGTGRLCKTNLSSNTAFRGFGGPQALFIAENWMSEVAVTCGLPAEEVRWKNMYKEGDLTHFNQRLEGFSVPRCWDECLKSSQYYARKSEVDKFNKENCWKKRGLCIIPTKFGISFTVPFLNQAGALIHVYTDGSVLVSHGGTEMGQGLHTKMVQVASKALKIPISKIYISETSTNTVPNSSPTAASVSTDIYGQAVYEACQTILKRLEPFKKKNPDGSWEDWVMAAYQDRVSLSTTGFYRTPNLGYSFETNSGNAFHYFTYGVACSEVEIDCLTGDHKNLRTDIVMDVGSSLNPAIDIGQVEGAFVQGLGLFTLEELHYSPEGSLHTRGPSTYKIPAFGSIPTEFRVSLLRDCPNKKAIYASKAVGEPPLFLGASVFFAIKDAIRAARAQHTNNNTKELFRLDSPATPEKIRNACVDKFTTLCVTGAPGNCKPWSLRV
# Assay: Inhibition of bovine milk xanthine oxidase assessed as hypoxanthine-stimulated ROS generation by measuring H2O2 production at 25 to 50 uM by fluorescence assay
# Conditions: cattle
row,Compound,inhibition (INH)
1,C=C(C)C[C@H]1[C@H]2c3c(Br)cccc3[C@H](CC2(C)C)N1S(=O)(=O)c1ccc(F)cc1 (racemic),Not Active
2,C=C(C)C[C@@H]1N[C@H]2CC(C)(C)[C@@H]1c1ccccc12 (racemic),Not Active
3,C=C(C)C[C@@H]1N[C@H]2CC(C)(C)[C@@H]1c1c(-c3ccc(Cl)c(Cl)c3)cccc12 (racemic),Not Active
4,C=C(C)C[C@H]1[C@H]2c3ccccc3[C@H](CC2(C)C)N1Cc1cccc(F)c1 (racemic),Not Active
5,C=C(C)C[C@H]1[C@H]2c3c(Br)cccc3[C@H](CC2(C)C)N1Cc1cccs1 (racemic),Not Active
6,C=C(C)C[C@H]1[C@H]2c3c(-c4ccc(Cl)c(Cl)c4)cccc3[C@H](CC2(C)C)N1Cc1ccc2c(c1)OCO2 (racemic),Not Active
7,C=C(C)C[C@@H]1N[C@H]2CC(C)(C)[C@@H]1c1c(-c3cccnc3)cccc12 (racemic),Not Active

# Target: T3, NADPH oxidase 1 (Homo sapiens, UniProt Q9Y5S8)
# T3 sequence (Q9Y5S8 whole entry): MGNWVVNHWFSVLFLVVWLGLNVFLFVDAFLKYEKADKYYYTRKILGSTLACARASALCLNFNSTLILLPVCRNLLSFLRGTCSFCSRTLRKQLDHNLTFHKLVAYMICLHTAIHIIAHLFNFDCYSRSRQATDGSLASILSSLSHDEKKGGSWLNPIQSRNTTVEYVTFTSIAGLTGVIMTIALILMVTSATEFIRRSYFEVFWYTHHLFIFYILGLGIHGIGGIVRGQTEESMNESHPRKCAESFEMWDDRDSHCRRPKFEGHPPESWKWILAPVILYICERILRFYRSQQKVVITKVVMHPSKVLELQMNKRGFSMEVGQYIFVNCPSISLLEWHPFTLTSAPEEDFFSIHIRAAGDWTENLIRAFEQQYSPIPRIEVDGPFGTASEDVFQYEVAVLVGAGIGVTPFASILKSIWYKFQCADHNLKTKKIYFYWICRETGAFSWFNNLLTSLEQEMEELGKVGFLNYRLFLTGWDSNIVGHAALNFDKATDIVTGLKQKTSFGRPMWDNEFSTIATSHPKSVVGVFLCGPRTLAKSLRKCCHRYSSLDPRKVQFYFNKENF
# Assay: Inhibition of full length human NOX1 transfected in COS 22 cells assessed as inhibition of constitutive ROS generation by chemiluminescence assay
# Conditions: read-out: IC50
row,Compound,IC50 [µM]
1,C=C(C)C[C@H]1[C@H]2c3c(Br)cccc3[C@H](CC2(C)C)N1S(=O)(=O)c1ccc(F)cc1 (racemic),> 100
2,C=C(C)C[C@@H]1N[C@H]2CC(C)(C)[C@@H]1c1ccccc12 (racemic),> 100
3,C=C(C)C[C@@H]1N[C@H]2CC(C)(C)[C@@H]1c1c(-c3ccc(Cl)c(Cl)c3)cccc12 (racemic),> 100
4,C=C(C)C[C@H]1[C@H]2c3ccccc3[C@H](CC2(C)C)N1Cc1cccc(F)c1 (racemic),> 100
5,C=C(C)C[C@H]1[C@H]2c3c(Br)cccc3[C@H](CC2(C)C)N1Cc1cccs1 (racemic),> 100
6,C=C(C)C[C@H]1[C@H]2c3c(-c4ccc(Cl)c(Cl)c4)cccc3[C@H](CC2(C)C)N1Cc1ccc2c(c1)OCO2 (racemic),> 100

# Target: T4, NADPH oxidase 4 (Homo sapiens, UniProt Q9NPH5)
# T4 sequence (Q9NPH5 whole entry): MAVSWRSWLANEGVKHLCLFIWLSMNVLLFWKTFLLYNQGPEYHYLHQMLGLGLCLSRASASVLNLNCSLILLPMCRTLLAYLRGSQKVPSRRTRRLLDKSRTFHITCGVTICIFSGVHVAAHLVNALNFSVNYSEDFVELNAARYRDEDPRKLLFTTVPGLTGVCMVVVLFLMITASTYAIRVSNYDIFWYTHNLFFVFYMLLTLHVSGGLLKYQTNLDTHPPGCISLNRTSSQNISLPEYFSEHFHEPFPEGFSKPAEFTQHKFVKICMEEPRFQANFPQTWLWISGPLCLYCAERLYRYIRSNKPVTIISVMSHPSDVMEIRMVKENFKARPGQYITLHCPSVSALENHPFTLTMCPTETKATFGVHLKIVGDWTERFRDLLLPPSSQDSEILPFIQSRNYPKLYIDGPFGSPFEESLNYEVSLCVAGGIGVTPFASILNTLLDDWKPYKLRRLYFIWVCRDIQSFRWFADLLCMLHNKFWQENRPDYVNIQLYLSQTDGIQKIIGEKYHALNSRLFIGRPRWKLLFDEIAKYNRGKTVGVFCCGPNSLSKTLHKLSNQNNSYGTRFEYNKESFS
# Assay: Inhibition of full length human NOX4 transfected in COS 22 cells assessed as inhibition of ROS generation by measuring H2O2 production by fluorescence assay
# Conditions: cos 22
row,Compound,IC50
1,C=C(C)C[C@H]1[C@H]2c3c(Br)cccc3[C@H](CC2(C)C)N1S(=O)(=O)c1ccc(F)cc1 (racemic),Not Active
2,C=C(C)C[C@@H]1N[C@H]2CC(C)(C)[C@@H]1c1ccccc12 (racemic),Not Active
3,C=C(C)C[C@H]1[C@H]2c3c(Br)cccc3[C@H](CC2(C)C)N1Cc1cccs1 (racemic),Not Active
4,C=C(C)C[C@H]1[C@H]2c3c(-c4ccc(Cl)c(Cl)c4)cccc3[C@H](CC2(C)C)N1Cc1ccc2c(c1)OCO2 (racemic),Not Active

# Same assay, conditions: read-out: IC50
row,Compound,IC50 [µM]
1,C=C(C)C[C@@H]1N[C@H]2CC(C)(C)[C@@H]1c1c(-c3ccc(Cl)c(Cl)c3)cccc12 (racemic),> 100
2,C=C(C)C[C@H]1[C@H]2c3ccccc3[C@H](CC2(C)C)N1Cc1cccc(F)c1 (racemic),> 100

# Source: ChEMBL document CHEMBL3390837, “Bridged tetrahydroisoquinolines as selective NADPH oxidase 2 (Nox2) inhibitors” (Medchemcomm, 2013)
